This is an account of results in publication PMC8412899 (ACS Omega, 2021).

Each structure is given as a SMILES string.

Series [1] addresses T1, MCL-1 (Homo sapiens, UniProt Q07820). Kind of series: FP. The conditions noted are these: for Ki: FP MCL-1 Ki. The format is binding.
The nature of series [2]: Atropoisomer stability in solution. The format is physicochemical.
The test system of series [3] is NCI-H929 cells. Kind of series: MTT cell viability assay of NCI H929 cell line. The format is cell-based. The conditions noted are these: for loss of cellular activity: compared to 13. (Tetrazolium assays rely on reduction of a dye to a coloured formazan, in cell work by metabolically active cells.)
Series [4] deals with T1, MCL-1. Kind of series: QA. The format is binding. As to conditions: for Ki: QA MCL-1 Ki.
For series [5], the system named is cleaved PARP. Kind of series: In vivo PD: increase of cleaved PARP in AMO1 xenografted mice. The conditions noted are these: AMO1 xenografted mice, 16 h after i.v. bolus treatment at 12.5 mg/kg. A digest of the protocol:
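Female CB-17 SCID mice (6–7 weeks) were implanted s.c. with 5 × 10⁶ AMO-1 cells in 50:50 medium:Matrigel. At ~200 mm³ tumor volume they were randomized, n = 3 per group. Test compound in 20% HPbCD/25 mM HCl was given as a single 12.5 mg/kg i.v. bolus. Cleaved PARP increase was measured in tumors 16 h later.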

The mark [6] stands for this setting: indole analogue versus preceding benzofurane/benzothiophene analogues.

T1 sequence (Q07820 whole entry): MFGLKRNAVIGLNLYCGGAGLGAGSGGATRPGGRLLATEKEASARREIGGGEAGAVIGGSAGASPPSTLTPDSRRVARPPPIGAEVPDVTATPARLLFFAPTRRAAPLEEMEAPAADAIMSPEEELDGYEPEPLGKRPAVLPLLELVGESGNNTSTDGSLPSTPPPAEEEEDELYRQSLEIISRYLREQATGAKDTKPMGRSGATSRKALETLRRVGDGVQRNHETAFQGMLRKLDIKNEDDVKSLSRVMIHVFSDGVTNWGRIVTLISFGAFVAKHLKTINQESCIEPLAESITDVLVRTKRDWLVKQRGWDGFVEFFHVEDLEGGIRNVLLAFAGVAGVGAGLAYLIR

In turn, `CCc1c(-c2cccc(Cl)c2C)c2c(N[C@H](Cc3ccccc3)C(=O)O)ncnc2n1C` (single isomer, unassigned) [Compound 2b, N-[(5Sa)-5-(3-Chloro-2-methylphenyl)-6-ethyl-7-methyl-7H-pyrrolo[2,3-d]pyrimidin-4-yl]-D-phenylalanine] gave a Ki in series [1] of 8700 nM. For the same compound, the atropoisomer stability entry in series [2] was “stable under the testing conditions”.
Compound `CCc1c(-c2cccc(Cl)c2C)c2c(N[C@H](Cc3ccccc3)C(=O)O)ncnc2n1CCC1CCCC1` (single isomer, unassigned) [Compound 9a, N-[(5Ra)-5-(3-Chloro-2-methylphenyl)-7-(2-cyclopentylethyl)-6-ethyl-7H-pyrrolo[2,3-d]pyrimidin-4-yl]-D-phenylalanine] came in with a Ki in series [1] of 3500 nM. This lies in the single-digit micromolar range.
For the compound `CCc1c(-c2cccc(Cl)c2C)c2c(N[C@H](Cc3ccccc3)C(=O)O)ncnc2n1CCC1CCCC1` (single isomer, unassigned) [Compound 9b, N-[(5Sa)-5-(3-Chloro-2-methylphenyl)-7-(2-cyclopentylethyl)-6-ethyl-7H-pyrrolo[2,3-d]pyrimidin-4-yl]-D-phenylalanine], in series [1], the “FP MCL-1 Ki” value is on record as “submicromolar” and affinity was put at a Ki of 790 nM.
With `CCc1c(-c2cccc(Cl)c2C)c2c(N[C@H](Cc3ccccc3)C(=O)O)ncnc2n1Cc1cccc2ccccc12` (single isomer, unassigned) [Compound 10a, N-[(5Ra)-5-(3-Chloro-2-methylphenyl)-6-ethyl-7-(naphthalen-1-ylmethyl)-7H-pyrrolo[2,3-d]pyrimidin-4-yl]-D-Phenylalanine], affinity in series [1] was put at a Ki of 3500 nM.
Same read-out and setting: under `CCc1c(-c2cccc(Cl)c2C)c2c(N[C@H](Cc3ccccc3)C(=O)O)ncnc2n1Cc1cccc2ccccc12` (single isomer, unassigned) [Compound 10b, N-[(5Sa)-5-(3-Chloro-2-methylphenyl)-6-ethyl-7-(naphthalen-1-ylmethyl)-7H-pyrrolo[2,3-d]pyrimidin-4-yl]-D-phenylalanine] stands 260 nM; under `Cc1c(Cl)cccc1-c1c2n(c3ncnc(N[C@H](Cc4ccccc4)C(=O)O)c13)CCCC2` (single isomer, unassigned) [Compound 12a, N-[(5Ra)-5-(3-Chloro-2-methylphenyl)-6,7,8,9-tetrahydropyrimido[5,4-b]indolizin-4-yl]-D-phenylalanine], 11000 nM.
As to `Cc1c(Cl)cccc1-c1c2n(c3ncnc(N[C@H](Cc4ccccc4)C(=O)O)c13)CCCC2` (single isomer, unassigned) [Compound 12b, N-[(5Sa)-5-(3-Chloro-2-methylphenyl)-6,7,8,9-tetrahydropyrimido[5,4-b]indolizin-4-yl]-D-phenylalanine], the inhibition constant (Ki) in series [1] stood at 5900 nM.
Regarding `CCc1c(-c2cccc(Cl)c2C)c2c(N[C@H](Cc3ccccc3)C(=O)O)ncnc2n1C(C)C` [Compound 6a, N-[(5Ra)-5-(3-Chloro-2-methylphenyl)-6-ethyl-7-(propan-2-yl)-7H-pyrrolo[2,3-d]pyrimidin-4-yl]-D-phenylalanine], the inhibition at 50 µM in series [1] (read-out: FP MCL-1 inhibition at 50 μM, @50 μM, highest tested dose) stood at 67%.
For the compound `CCc1c(-c2cccc(Cl)c2C)c2c(N[C@H](Cc3ccccc3)C(=O)O)ncnc2n1C(C)C` [Compound 6b, N-[(5Sa)-5-(3-Chloro-2-methylphenyl)-6-ethyl-7-(propan-2-yl)-7H-pyrrolo[2,3-d]pyrimidin-4-yl]-D-phenylalanine], the “FP MCL-1 inhibition at 50 μM” value in series [1] (@50 μM, highest tested dose) is listed as 78%@50 μM.
Turning to `Cc1c(Cl)cccc1-c1c2n(c3ncnc(N[C@H](Cc4ccccc4)C(=O)O)c13)CCC2` [Compound 11, N-[5-(3-Chloro-2-methylphenyl)-7,8-dihydro-6H-pyrimido[5,4-b]pyrrolizin-4-yl]-D-phenylalanine], the atropoisomer stability result in series [2] is “facile interconversion of the atropoisomers in solution”.
`COc1ccccc1C[C@@H](Oc1ncnc2sc(-c3ccc(F)cc3)c(-c3ccc(OCCN4CCN(C)CC4)c(Cl)c3C)c12)C(=O)O` [Compound 13, (2R)-2-{[(5Sa)-5-{3-Chloro-2-methyl-4-[2-(4-methylpiperazin-1-yl)ethoxy]phenyl}-6-(4-fluorophenyl)thieno[2,3-d]pyrimidin-4-yl]oxy}-3-(2-methoxyphenyl)propanoic Acid]: the affinity in series [1] corresponds to a Ki of 14 nM. This lies in the double-digit nanomolar range.
Turning to `COc1ccccc1C[C@@H](Oc1cccc2oc(-c3ccc(F)cc3)c(-c3ccc(OCCN4CCN(C)CC4)c(Cl)c3C)c12)C(=O)O` [Compound 14, (2R)-2-{[(3Sa)-3-{3-Chloro-2-methyl-4-[2-(4-methylpiperazin-1-yl)ethoxy]phenyl}-2-(4-fluorophenyl)-1-benzofuran-4-yl]oxy}-3-(2-methoxyphenyl)propanoic Acid], in series [1], the Ki stood at 820 nM. Also, the “loss of cellular activity” value in series [3] is “more than 10 fold”.
In the same order, the values of `COc1ccccc1C[C@@H](Oc1cccc2cc(-c3ccc(F)cc3)n(-c3ccc(OCCN4CCN(C)CC4)c(Cl)c3C)c12)C(=O)O` [Compound 15, (2R)-2-{[(1Ra)-1-{3-Chloro-2-methyl-4-[2-(4-methylpiperazin-1-yl)ethoxy]phenyl}-2-(4-fluorophenyl)-1H-indol-7-yl]oxy}-3-(2-methoxyphenyl)propanoic Acid] are 47 nM and “more than 10 fold”.
With `COc1ccccc1-c1nccc(COc2ccccc2C[C@@H](Nc2ncnc3sc(-c4ccc(F)cc4)c(-c4ccc(OCCN5CCN(C)CC5)c(Cl)c4C)c23)C(=O)O)n1` [Compound 16b, N-[(5Sa)-5-{3-Chloro-2-methyl-4-[2-(4-methylpiperazin-1-yl)ethoxy]phenyl}-6-(4-fluorophenyl)thieno[2,3-d]pyrimidin-4-yl]-2-{[2-(2-methoxyphenyl)pyrimidin-4-yl]methoxy}-D-phenylalanine], the inhibition constant (Ki) in series [4] stood at 0.303 nM.
For `COc1ccccc1-c1nccc(COc2ccccc2C[C@@H](Oc2ccnc3sc(-c4ccc(F)cc4)c(-c4ccc(OCCN5CCN(C)CC5)c(Cl)c4C)c23)C(=O)O)n1` [Compound 17, (2R)-2-{[(3Sa)-3-{3-Chloro-2-methyl-4-[2-(4-methylpiperazin-1-yl)ethoxy]phenyl}-2-(4-fluorophenyl)thieno[2,3-b]pyridin-4-yl]oxy}-3-(2-{[2-(2-methoxyphenyl)pyrimidin-4-yl]methoxy}phenyl)propanoic Acid], in series [4], the Ki amounted to 0.1 nM. Besides, the “PARP activation (fold)” value in series [5] is reported as 12 fold.
For `COc1ccccc1-c1nccc(COc2ccccc2C[C@@H](Nc2ccnc3sc(-c4ccc(F)cc4)c(-c4ccc(OCCN5CCN(C)CC5)c(Cl)c4C)c23)C(=O)O)n1` [Compound 18, N-[3-{3-Chloro-2-methyl-4-[2-(4-methylpiperazin-1-yl)ethoxy]phenyl}-2-(4-fluorophenyl)thieno[2,3-b]pyridin-4-yl]-2-{[2-(2-methoxyphenyl)pyrimidin-4-yl]methoxy}-D-phenylalanine], the Ki in series [4] turned out to be 0.1 nM. That is a sub-nanomolar value.
In turn, `COc1ccccc1-c1nccc(COc2ccccc2C[C@@H](Nc2nccc3sc(-c4ccc(F)cc4)c(-c4ccc(OCCN5CCN(C)CC5)c(Cl)c4C)c23)C(=O)O)n1` [Compound 19, N-[3-{3-Chloro-2-methyl-4-[2-(4-methylpiperazin-1-yl)ethoxy]phenyl}-2-(4-fluorophenyl)thieno[3,2-c]pyridin-4-yl]-2-{[2-(2-methoxyphenyl)pyrimidin-4-yl]methoxy}-D-phenylalanine] came in with an inhibition constant (Ki) in series [4] of 1.2 nM. The drop in affinity in series [4] (compared to 16b) was 2–4 fold. Besides, the “drop in cellular activity” value in series [3] (compared to 16b) is listed as 2–4 fold.
`COc1ccccc1-c1nccc(COc2ccccc2C[C@@H](Oc2cccc3sc(-c4ccc(F)cc4)c(-c4ccc(OCCN5CCN(C)CC5)c(Cl)c4C)c23)C(=O)O)n1` [Compound 20, (2R)-2-{[(3Sa)-3-{3-Chloro-2-methyl-4-[2-(4-methylpiperazin-1-yl)ethoxy]phenyl}-2-(4-fluorophenyl)-1-benzothiophen-4-yl]oxy}-3-(2-{[2-(2-methoxyphenyl)pyrimidin-4-yl]methoxy}phenyl)propanoic Acid] came in with an inhibition constant (Ki) in series [4] of 1.8 nM. Moreover, the “PARP activation (fold)” value in series [5] worked out at 156 fold.
Compound `COc1ccccc1-c1nccc(COc2ccccc2C[C@@H](Oc2cccc3oc(-c4ccc(F)cc4)c(-c4ccc(OCCN5CCN(C)CC5)c(Cl)c4C)c23)C(=O)O)n1` [Compound 21, (2R)-2-{[(3Sa)-3-{3-Chloro-2-methyl-4-[2-(4-methylpiperazin-1-yl)ethoxy]phenyl}-2-(4-fluorophenyl)-1-benzofuran-4-yl]oxy}-3-(2-{[2-(2-methoxyphenyl)pyrimidin-4-yl]methoxy}phenyl)propanoic Acid] showed a Ki in series [4] of 1.3 nM. That is a single-digit nanomolar value.
In series [4], `COc1ccccc1-c1nccc(COc2ccccc2C[C@@H](Oc2cccc3c2c(-c2ccc(OCCN4CCN(C)CC4)c(Cl)c2C)c(-c2ccc(F)cc2)n3C)C(=O)O)n1` [Compound 22, (2R)-2-{[(3Sa)-3-{3-Chloro-2-methyl-4-[2-(4-methylpiperazin-1-yl)ethoxy]phenyl}-2-(4-fluorophenyl)-1-methyl-1H-indol-4-yl]oxy}-3-(2-{[2-(2-methoxyphenyl)pyrimidin-4-yl]methoxy}phenyl)propanoic Acid] returned a Ki of 2.3 nM. For the same compound, the “drop of on-target affinity” value in series [4] (setting [6]) is given as “ca. 2 fold”. Further, the “drop of cellular activity” value in series [3] (setting [6]) is “ca. 2 fold”.
Compound `COc1ccccc1-c1nccc(COc2ccccc2C[C@@H](Oc2nccc3nc(-c4ccc(F)cc4)c(-c4ccc(OCCN5CCN(C)CC5)c(Cl)c4C)n23)C(=O)O)n1` [Compound 26, (2R)-2-{[(3Ra)-3-{3-Chloro-2-methyl-4-[2-(4-methylpiperazin-1-yl)ethoxy]phenyl}-2-(4-fluorophenyl)imidazo[1,2-c]pyrimidin-5-yl]oxy}-3-(2-{[2-(2-methoxyphenyl)pyrimidin-4-yl]methoxy}phenyl)propanoic Acid] had an inhibition constant (Ki) in series [4] of 8.2 nM. In series [4] (compared to 16a), this compound had a drop in affinity of 200 fold. Further, the “drop in cellular activity” value in series [3] (compared to 16a) turned out to be 200 fold.

The term Ki denotes the equilibrium dissociation constant of an inhibitor or competing ligand from its target. A higher Ki goes with weaker binding. The inhibition is how much of the control response was suppressed.
